Variants at the floor of the assay were thinned out.
B1: tRNA (parent)
chain: GUUCCGUUGGCGUAAUGGUAACGCGUCUCCCUCCUAAGGAGAAGACUGCGGGUUCGAGUCCCGUACGGAACG

Variants of: B1
Assay: yeast fitness relative to wild type (ratio to wild type); higher = fitter; tRNA-Arg(CCU), competitive growth, 37 C, YPD
Outline: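 Genotype frequency changes were the basis for Darwinian fitness relative to wild type. The frequencies came from 100-nucleotide paired-end sequencing of gene amplicons from the start population and each end population of pooled yeast strains with tRNA-Arg(CCU) gene variants at the native locus. Competition ran in YPD at 37°C for 24 hours in six replicates, genotypes needed ≥ 100 starting reads, and estimates < 0.5 were set to 0.5.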

First: GUUCCGUUGCCGUAAUGGUACCGCGUCUCUCUCCUAAGGACAAGACUGCGGGUUCGAGUCCCGUACGGAACG [G10C A21C C30U G41C]
Second: GUUCCGUUGACGUAAUGGUAACGCGUCUCCCACCUAAGGAGAAGACUGUGGGUUCGAGUCCCGUACGGAACG [G10A U32A C49U]
The yeast fitness of the first is lower: at most 0.5 for the first, 0.577 for the second.

Going from GUUCCGUUGCCGUGAUGGUAACGCGACUCCCUCCUAAGGAGAAGACUGUGGGUUCGAGUCCCGUUCGGAACG [G10C A14G U26A C49U A65U] to GUUCCGUUGACGUAAUGGUAACGCGCCUCCCUCCUAAGGAGAAGACUGCGGGUUCAAGUCCCGUACGGAACG [G10A U26C G56A], the yeast fitness rises from at most 0.5 to 0.542.

GUUCCGUUGACGUAACGGUAACGCGUCUCCCUCCCAAGGUGAAGACUGCGGGUUCGAGUCCCGUACGGAACG [G10A U16C U35C A40U] and GUUCCGUUGCCGUAAUGGUUACGCGUCUCCCUCCUAAGGAGGAGACUGCGGGUUCGAGUGCCGUACGGAACG [G10C A20U A42G C60G] cannot be ordered by yeast fitness: at most 0.5 for the first, at most 0.5 for the second.

First: GUUCCGUUGCCGUAGUGAUAACGCGUCUCCCUCCAAAGGAGAAAACUGCGGGUUCGAGUCCCGUACGGAACG [G10C A15G G18A U35A G44A]
Second: GUUCCGUUGACGUAAUGGUAACGCGUCUCCCUCCUAAGGAGAAGACUGCGGGUUCGAGCCCCGUACGGAACG [G10A U59C]
The yeast fitness of the first is lower: at most 0.5 for the first, 0.721 for the second.

Going from GUUCCGUUGACGUAAUGGAAACGCGUCUCCCUCCUAAGGAGAAGAAUGCGGGUUCGAGUCCCGUACGGAACG [G10A U19A C46A] to GUUCCGUUGACGUAAUGGCAACGCGUCUCCCUCCUAAGGAGAAGACUAGGGGUUCGAGUCCCGUACGGAACG [G10A U19C G48A C49G], the yeast fitness rises from 0.542 to 0.56.

Compared with GUUCCGUUGCCGUAGUGGUAACGCGUCUCCCUCCAAAGGAGAAAACUGCGGGUUCGAGUCCCGUACGGCACG [G10C A15G U35A G44A A69C], GUUCCGUUGCCGUCAUGGUAUCGCGUCUCCUUCCUAAGGAGAAGACUGCGGGUUCGAGUCCCGUACGGAACG [G10C A14C A21U C31U] is higher in yeast fitness: at most 0.5 for the first, 0.773 for the second.

GUUCCGUUGACGAAAUGGUAACGCGUCUCUCUCCUAAGGAGAAGACUGCGGGUUGGACUCCCGUACGGAACG [G10A U13A C30U C55G G58C] and GUUCCGUUGCCGUAUUGGUAACGCGUCUCCCUACUUAGGAGAAGACUGCGGGUUCGAGUCCUGUACGGAACG [G10C A15U C33A A36U C62U] cannot be ordered by yeast fitness: at most 0.5 for the first, at most 0.5 for the second.

GUUCCGUUGACGUAAAGGUAACGCGUCUCCCUCCUAAGGAGAAGACUACGGGUUCGAGUCCCGUUCGGAACG [G10A U16A G48A A65U] and GUUCCGUUGACGACAUGGUAACGCGUCUCCCUCCUAAGGCGAAGACUGCGGGUUCGAGUCCGGUACGGAACG [G10A U13A A14C A40C C62G] cannot be ordered by yeast fitness: at most 0.5 for the first, at most 0.5 for the second.

Compared with GUUCCGUUGACGUAAUGGUAACGCGUCUCCCUCCGAUGGAGAAGACUGCGGGUUCGAGUCCCGUACGGAACG [G10A U35G A37U], GUUCCGUUGCCGUAAUGGUGACGCGUCUCCCUCCUAAGGAGAGGAUUGCGGGUUCGAGUCCCGUACGGAACG [G10C A20G A43G C46U] is lower in yeast fitness: 0.551 for the first, at most 0.5 for the second.

First: GUUCCGUUGCCGUCAUGGUAACGCGUCUCCCUCCUAAGGAGAAGACUGCGGGUUCGAAUCCCGUACGGAACG [G10C A14C G58A]
Second: GUUCCGUUGACGUAAUGGUAACGCGUCUCCCUCCUAAGGAGAAGACUGCGGGUUCGAGUCCCGUACGAAGCG [G10A G68A A70G]
The yeast fitness of the first is lower: at most 0.5 for the first, 0.596 for the second.

GUUCCGUUGCCGUUAUGGUAACGCGUCUCCCUCCUAAGGAGAAGACUGCGAGUUCGAGUCCUGUACGGAACG [G10C A14U G51A C62U] and GUUCCGUUGCCGUAAUGGUACGGCGUCUCCCUCCUGAGGAGAAGACUGCGGGUUCGCGUCCCGUACGGAACG [G10C A21C C22G A36G A57C] cannot be ordered by yeast fitness: at most 0.5 for the first, at most 0.5 for the second.

Compared with GUUCCGUUGCCGUUAUGGAAAUGCGUCUCCCUCCUGAGGAGAAGACUGCGGGUUCGAGUCCCGUACGGAACG [G10C A14U U19A C22U A36G], GUUCCGUUGACGUAAUGGAAACGCGUCUCCCUCCUAAGGAGAAGACUGCGGGUUCGAGUCCCGUACGGAACG [G10A U19A] is higher in yeast fitness: at most 0.5 for the first, 0.729 for the second.

Going from GUUCCGUUGACGUAAUGGAAACGCGUCUCCCUCCUAAGGCGCAGACUGCGGGUUCGAGUCCCGUACGCAACG [G10A U19A A40C A42C G68C] to GUUCCGUUGACGUAAUGGUAACGCGACUCCCUCCUAAGGAGAAGACUGCGGGUUCGAGUCCCGUACGGAACG [G10A U26A], the yeast fitness rises from 0.582 to 0.731.

First: GUUCCGUUGACGUAAUGGUAACGCGGCUCCCUCCUAAGGAGAAGACUGCGGGUUCGAGUCCCGUACGGAACG [G10A U26G]
Second: GUUCCGUUGACGUAAUGGUAACGCGCCUCCCUCCUAAGGAGAAGACUGCGGGUUCGAGUCCCGUACGGAACG [G10A U26C]
The yeast fitness of the first is lower: 0.681 for the first, 0.736 for the second.

First: GUUCCGUUGACGUAAUGGUAACGCGUCUCCCACCUAAGGAGAAGACUGCGGGUUCGAGUCCCGUACGGAACG [G10A U32A]
Second: GUUCCGUUGACGUAAUGGUAACGCGUCUCCCCCCUAAGGAGAAGACUGCGGGUUCGAGUCCCGUACGGAACG [G10A U32C]
The yeast fitness of the first is lower: 0.601 for the first, 0.786 for the second.

Compared with GUUCCGUUGACGUAAUGGUAACGCGACUCCCUCCUAAGGAGAAGACUGCGGGUUCGAGUCCCGUAUGGAACG [G10A U26A C66U], GUUCCGUUGCCGUAAUGGUGACGCGUCUCCCUCCUAAGGAGAAGACUGCGGGUUCGAGUCCCGUACGGAACG [G10C A20G] is higher in yeast fitness: 0.537 for the first, 0.775 for the second.

Going from GUUCCGUUGCCGUUAUGGAAAUGCGUCUCCCUCCUAAGGAGAAGACUGCGGGUUCGAGUCCAGUACGGAACG [G10C A14U U19A C22U C62A] to GUUCCGUUGACGUAAUGGUAACGCGUCUCCCUCCGAAGGAGAGGAUUGCGGGUUCGAGUCCCGUACGGAACG [G10A U35G A43G C46U], the yeast fitness rises from at most 0.5 to 0.587.

Going from GUUCCGUUGACGUAAUGGUAACGCGUCUCCCUCCUAAGGAGAAGACUGCGGGUUCGAGUCCCGAACGGAACG [G10A U64A] to GUUCCGUUGCCGUAAUGGUUACGCGUUUUCCUCCUAAGGUGAAGACUGCGGGUUCGAGUCCCGUAUGGAACG [G10C A20U C27U C29U A40U C66U], the yeast fitness falls from 0.73 to at most 0.5.

GUUCCGUUGCCGUUAUGGUAACGCGUCUCCCUCCUAAGGAGAAGACUGCGGGUUCGAGUCCCGUAUGGAACG [G10C A14U C66U] and GUUCCGUUGACGUAAUGGUAACGCGUCUCCCUCCAAAGGAGAAGACUGCGGGUUCGAGUCCCCUACGGAACG [G10A U35A G63C] cannot be ordered by yeast fitness: at most 0.5 for the first, at most 0.5 for the second.

— the RNAGym collection of RNA variant scans (doi:10.1126/science.aae0568)
